Wnt bcat act: activators of Wnt/beta-catenin signaling; Wnt/beta-catenin reporter cell assay, activator, plate reader; 300,000 compounds, 1.2% hits; AID 743398; activation, % at 9.35 µM; in the data active = activation above about 30%, passing the limit was not always enough; inconclusive = no clear call, values can overlap the other calls;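 also: 0% = neutral control wells and 100% = positive control wells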
MITF TRPM1 HTS: MITF TRPM1 promoter activation in melanoma cells | 300,000 compounds, 0.75% hits | activation, % at 12.5 µM | SK-MEL-5 TRPM1-promoter luciferase, 24 h; % of positive control, neutral wells = 0 | AID 588334;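 active = mean activation of at least 80% with every replicate also reaching 80%; inconclusive = mean reaches 80% but some replicate falls short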;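 also: 0% = neutral control wells and 100% = parthenolide positive control wells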
PGC1a acetyl inh: PGC1a acetylation modulation, inhibitor mode; U2OS PGC1a acetylation, AlphaScreen anti-acetyl-lysine; with virally co-expressed GCN5 acetyltransferase; inhibition, % at 15.6 µM; 350,000 compounds, 0.17% hits;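 active = every replicate shows inhibition of at least 40%; inconclusive = mean inhibition at least 40% but some replicate below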;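 also: 0% = neutral control wells and 100% = positive control wells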
Cneo AK release: causes C. neoformans cell lysis. adenylate kinase release luminescence, 4 h; normalised: neutral wells 0, clomiphene wells 100. lysis activity, % at 15 µM. 360,000 compounds, 0.2% hits. AID 651654;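 active = mean lysis activity across replicates of at least 80%, whatever share of replicates individually reach that level; inactive = mean lysis activity below 80%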
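Schedule: static 4 h at 37 °C with compound, 1 h detection; system: C. neoformans cells; benchmarks: Clomiphene as positive control; buffer or medium: fresh YPD medium; measure: luminescence rise reflecting yeast cell lysis; measured by: luminescent adenylate kinase detection reagent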
* marks the source's active call; other numbers are inactive results; ? = inconclusive; · = no result shown. An excerpt weighted towards active compounds, which were near 1.5% of everything screened.

SMILES	Wnt bcat act	MITF TRPM1 HTS	PGC1a acetyl inh	Cneo AK release
O=C(C[C@H]1CC[C@@H](NC(=O)c2ccncc2)[C@H](CO)O1)Nc1ccc(-c2ccccc2)cc1	·	·	-7	·
COc1ccc(/C=C2/C(=O)N(c3ccccc3)N=C2C)cc1OC	0	·	12	5
CCCCn1c(NC(=O)c2ccccc2)nc2ccccc21	2	-7	-14	0
CC1=C(C(=O)OCc2ccccc2)C(c2ccc(Br)cc2)NC(=O)N1CCCCCC(=O)O (configuration not stated)	46*	63	·	3
Cn1nnc(-c2ccc(OCc3ccccc3F)cc2)n1	38*	60	5	-6
C=CCc1ccc(OCCn2cccc2C=O)c(OC)c1	·	93*	4	·
CC(C)NC(=O)Nc1ccc2c(c1)C(=O)N([C@H](C)CO)C[C@@H](C)[C@@H](CN(C)C(=O)NC1CCCCC1)OCCCC[C@@H](C)O2	·	·	-13	·
COC(=O)CCC(=O)c1oc2ccc(OC)cc2c1N	·	109*	9	-2
COC(=O)C(C)N1C(=O)S/C(=C/c2cc(C)n(-c3ccccn3)c2C)C1=O (configuration not stated)	57*	20	9	-5
CN(C)CC(=O)N1[C@@H]2Cn3c(ccc(C4=CCCC4)c3=O)[C@H]1[C@@H](C(=O)NCC1CC1)[C@@H]2CO	·	·	·	1
CCOC(=O)c1sc(NC(=O)Nc2ccc(Cl)cc2)nc1C	39*	·	-3	-10
CCOC(=O)c1sc(NC(=O)Nc2cccc(Cl)c2)cc1C	35*	60	-10	-7
Cc1c(/C=N\NC(=O)C2COc3ccccc3O2)c2ccccc2n1C (configuration not stated)	·	-47	·	·
CO[C@@H]1CN(C)C(=O)c2ccc(NC(=O)Nc3c(C)noc3C)cc2OC[C@H](C)N(CC2CC2)C[C@@H]1C	·	·	101*	1
C[C@@H]1CN([C@H](C)CO)C(=O)c2cccc(NS(=O)(=O)c3ccc(F)cc3)c2O[C@@H]1CN(C)S(=O)(=O)c1cccs1	·	·	-7	-5
O=c1c2c(nc3cc(-c4ccc(F)cc4)[nH]n13)CCC2	27	87*	·	·
O=C(Nc1ccc(-c2nc3cccnc3s2)cc1)c1ccc(Cl)nc1	8	89*	-13	·
Oc1ccc(/C=N/Nc2cccc(Cl)n2)c(O)c1	18	109*	-6	-2
OCC1OC(Oc2c(Br)cc(Br)cc2Br)C(O)C(O)C1O (configuration not stated)	-1	-4	63*	0
CC(=O)c1cc(F)ccc1OCC(=O)Nc1ccc2c(c1)OCO2	53*	?	3	-2
O=C(NCCc1ccc(O)cc1)c1ccc(Cl)cc1	·	98*	-18	-10
Cn1cccc1C(=O)OCC(=O)NCc1ccc2c(c1)OCO2	1	5	17	1
CCCCCCC#Cc1ccc2c(c1)COc1c3ccccc3nn1-2	19	84*	·	-3
Cc1nn(-c2ccccc2)nc1C(=O)NN	36*	0	4	5
COc1ccc(-c2csc(N(CC3CCCO3)C(=O)c3ccccc3)n2)cc1 (configuration not stated)	3	6	4	·
SMILES	Wnt bcat act	MITF TRPM1 HTS	PGC1a acetyl inh	Cneo AK release
CO[C@@H]1CN(C)C(=O)c2cc(NC(=O)c3ccc4c(c3)OCO4)ccc2OC[C@@H](C)N(CC2CC2)C[C@H]1C	·	·	105*	-2
CCC(=O)N1[C@H](CO)[C@H](c2ccccc2)[C@@H]1CN(CC)C(=O)c1cccc(F)c1	·	·	-6	99*
CC(C)NC(=O)Nc1ccc2c(c1)C(=O)N([C@H](C)CO)C[C@@H](C)[C@H](CN(C)C(=O)NC(C)C)O2	·	·	5	0
COc1ccc(S(=O)(=O)N2CCOCC2)cc1NC(=O)c1ccc(Cl)cc1	0	11	·	0
C[C@@H]1CCCCO[C@@H](CN(C)C(=O)Cc2ccccc2)[C@@H](C)CN([C@H](C)CO)C(=O)c2cc(NC(=O)Nc3ccc(C(F)(F)F)cc3)ccc2O1	·	·	·	-1
COC(=O)c1c(-c2ccc(S(C)(=O)=O)cc2)sc2ccc(OC)cc12	47*	107*	5	-5
O=C1c2ccccc2S(=O)(=O)N1CC1CC(c2ccccc2)=NO1 (configuration not stated)	·	72	-3	15
O=C(COc1ccccc1[N+](=O)[O-])N/N=C/c1cccc(OC(=O)c2ccc3c(c2)OCO3)c1	29	95*	·	·
COc1ccccc1Nc1nc(N)nc(CSC(=S)N2CCCCC2)n1	35*	16	0	5
C[C@H](O)C#Cc1ccc2c(c1)O[C@@H](CN(C)CC1CC1)[C@H](C)CN([C@H](C)CO)S2(=O)=O	·	·	-5	·
COc1cccc(S(=O)(=O)N[C@@H]2CC[C@H](CC(=O)NCc3ccccc3)O[C@H]2CO)c1	·	·	-6	-3
Cc1ccc2sc(-c3ccc(NC(=O)CCN4C(=O)c5ccccc5C4=O)cc3)nc2c1	73*	·	·	·
Nc1nc(CCl)nc(Nc2ccccc2)n1	4	20	·	·
O=C(Nc1ccc(Cl)c([N+](=O)[O-])c1)c1ccc2c(c1)OCCO2	15	95*	-8	-10
COc1ccc(NC(=O)N2CCCc3ccccc32)cc1	54*	23	-3	-2
COc1ccc(-c2nc(-c3ccncc3)no2)cc1OC	·	·	1	-1
COc1ccc(S(=O)(=O)n2ccc(-c3cnc(-c4ccccc4)s3)n2)cc1	41*	59	-33	-1
C[C@@H]1CN([C@H](C)CO)C(=O)Cc2cc(NS(=O)(=O)c3cn(C)cn3)ccc2O[C@@H]1CN(C)Cc1ccc(Cl)c(Cl)c1	·	·	1	1
Cc1ccc(Nc2nc(N)nc(CSC(=S)N3CCOCC3)n2)cc1	·	·	5	7
C[C@@H]1CN([C@H](C)CO)C(=O)Cc2cc(NC(=O)Cc3ccccc3)ccc2O[C@@H]1CN(C)S(=O)(=O)c1cn(C)cn1	·	·	-3	-2
O=C(NCc1ccc(F)cc1)[C@@H]1[C@@H](CO)[C@@H]2Cn3c(cccc3=O)[C@@H]2N1Cc1ccccn1	·	·	4	-1
COc1ccc(NC(=O)N(C)C[C@H]2Oc3ncc(C#CC(C)C)cc3C(=O)N([C@@H](C)CO)C[C@H]2C)cc1	·	·	19	3
COc1ccc(S(=O)(=O)N[C@H]2C=C[C@H](CC(=O)NCc3ccccc3F)O[C@H]2CO)cc1	·	·	19	-4
COc1ccc(NC(=O)C(OC(=O)c2ccccc2)c2cccs2)cc1 (configuration not stated)	·	·	-1	-9
O=C(N/N=C/c1ccc(Cl)c([N+](=O)[O-])c1)c1ccc2c(c1)OCCO2	3	12	1	6
SMILES	Wnt bcat act	MITF TRPM1 HTS	PGC1a acetyl inh	Cneo AK release
CCCOc1ccc(-c2cnc(N)s2)cc1	20	88*	5	1
CCC(=O)N1CCc2nc(-c3ccccc3)sc2C1	13	84*	-3	1
O=C(Nc1cccc(-c2csc(Nc3ccccc3)n2)c1)c1ccccc1	27	106*	-13	-25
COCCCNC(=S)NNC(=S)Nc1ccccc1	42*	·	8	0
C[C@H](CO)N1C[C@H](C)[C@H](CN(C)Cc2ccccn2)Oc2cc(-c3ccc(C#N)cc3)ccc2S1(=O)=O	·	·	11	0
CC(=O)Nc1ccc(NC(=O)CCN2C(=O)c3ccccc3C2=O)cc1	-1	·	·	-1
CN1[C@@H]2c3ccc(C4=CCCCC4)c(=O)n3C[C@@H]2[C@@H](CO)[C@@H]1C(=O)NCc1ccccc1	·	·	-5	-2
CCOC(=O)c1sc(NC(=O)c2ccc(Br)o2)cc1C	·	94*	-27	·
